Data published in ChEMBL document CHEMBL1138738, “Synthesis, in vitro pharmacology, structure-activity relationships, and pharmacokinetics of 3-alkoxy-2-amino-6-fluorobicyclo[3.1.0]hexane-2,6-dicarboxylic acid derivatives as potent and selective group II metabotropic glutamate receptor antagonists” (J Med Chem, 2004).
Blank lines part the entries; values can stand above or below the molecule they belong to.

Assays:
[1] = target: T1, Metabotropic glutamate receptor 2 (Rattus norvegicus, UniProt P31421); test: Binding affinity towards metabotropic glutamate receptor 2 of rat expressed in CHO cells was determined by using [3H]MGS-0008; type: cell-based
T1 sequence (P31421 whole entry): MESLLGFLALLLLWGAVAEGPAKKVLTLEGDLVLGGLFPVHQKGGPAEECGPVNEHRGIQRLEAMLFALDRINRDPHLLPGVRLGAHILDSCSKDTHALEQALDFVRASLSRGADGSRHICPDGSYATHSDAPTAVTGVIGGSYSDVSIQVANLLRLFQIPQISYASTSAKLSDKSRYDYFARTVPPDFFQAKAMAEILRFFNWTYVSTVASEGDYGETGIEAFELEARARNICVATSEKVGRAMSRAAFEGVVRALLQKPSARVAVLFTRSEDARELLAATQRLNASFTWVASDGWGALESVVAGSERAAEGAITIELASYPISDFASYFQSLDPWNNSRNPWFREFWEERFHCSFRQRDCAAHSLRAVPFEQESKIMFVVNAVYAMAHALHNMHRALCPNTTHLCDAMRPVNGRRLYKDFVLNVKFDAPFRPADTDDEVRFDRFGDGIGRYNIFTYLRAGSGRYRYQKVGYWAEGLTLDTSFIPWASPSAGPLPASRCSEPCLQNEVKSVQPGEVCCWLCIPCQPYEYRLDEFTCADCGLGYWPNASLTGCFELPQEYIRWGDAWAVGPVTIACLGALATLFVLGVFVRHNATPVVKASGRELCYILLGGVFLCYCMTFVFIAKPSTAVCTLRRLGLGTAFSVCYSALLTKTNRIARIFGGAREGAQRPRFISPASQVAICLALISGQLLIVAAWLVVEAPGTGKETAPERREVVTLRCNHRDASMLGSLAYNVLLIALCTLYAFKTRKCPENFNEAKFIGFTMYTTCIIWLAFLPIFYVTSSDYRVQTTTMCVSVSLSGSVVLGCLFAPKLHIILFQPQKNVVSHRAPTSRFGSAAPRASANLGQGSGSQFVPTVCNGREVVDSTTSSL

[2] = target: T2, Metabotropic glutamate receptor 3 (Rattus norvegicus, UniProt P31422); test: Binding affinity towards metabotropic glutamate receptor 3 of rat expressed in CHO cells was determined by using [3H]MGS-0008; type: cell-based
T2 sequence (P31422 whole entry): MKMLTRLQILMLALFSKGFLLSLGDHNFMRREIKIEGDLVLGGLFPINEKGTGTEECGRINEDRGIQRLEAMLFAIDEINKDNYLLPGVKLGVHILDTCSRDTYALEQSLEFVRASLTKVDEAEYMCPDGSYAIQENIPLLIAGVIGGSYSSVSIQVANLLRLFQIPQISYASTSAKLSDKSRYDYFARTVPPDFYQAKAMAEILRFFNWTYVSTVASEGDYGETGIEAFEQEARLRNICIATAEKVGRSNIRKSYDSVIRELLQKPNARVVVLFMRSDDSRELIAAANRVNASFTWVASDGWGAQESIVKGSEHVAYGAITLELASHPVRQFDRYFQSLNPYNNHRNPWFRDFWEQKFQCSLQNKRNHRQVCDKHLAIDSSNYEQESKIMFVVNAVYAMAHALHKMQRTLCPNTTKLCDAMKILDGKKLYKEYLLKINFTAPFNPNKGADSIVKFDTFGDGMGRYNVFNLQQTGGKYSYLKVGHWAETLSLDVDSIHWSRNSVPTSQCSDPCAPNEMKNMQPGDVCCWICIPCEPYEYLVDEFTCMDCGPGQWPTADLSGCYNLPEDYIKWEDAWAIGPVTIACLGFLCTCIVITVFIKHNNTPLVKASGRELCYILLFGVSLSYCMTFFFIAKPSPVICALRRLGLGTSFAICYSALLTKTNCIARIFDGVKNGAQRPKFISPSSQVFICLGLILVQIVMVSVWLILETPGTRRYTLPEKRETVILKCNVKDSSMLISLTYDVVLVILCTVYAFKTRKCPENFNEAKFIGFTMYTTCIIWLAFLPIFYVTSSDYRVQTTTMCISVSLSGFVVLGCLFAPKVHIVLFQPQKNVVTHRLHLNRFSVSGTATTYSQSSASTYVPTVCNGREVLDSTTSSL

[3] = Half-life in rat upon oral dose of 30 mg/kg; type: ADME, organism-based; set-up: dose 30 mg/kg, route oral; details: in vivo
Summary of the method: (§1)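 Fasted rats were dosed orally at 3, 10 or 30 mg/kg. Plasma concentration-time profiles were measured by LC/ESI-MS/MS. Cmax, Tmax, elimination half-life and AUCinf were derived per dose group and reported as mean ± deviation.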

[4] = Maximum time required to achieve peak plasma concentration upon oral dose of 10 mg/kg to rats; type: ADME, organism-based; set-up: dose 10 mg/kg, route oral; details: rat; summary of the method: as §1
[5] = Concentration of compound in plasma of rat after 1 hr of oral dose 10 mg/kg; type: ADME, organism-based; set-up: dose 10 mg/kg, route oral
Summary of the method: (§2)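 Rats given a single peroral dose of 10 mg/kg. Plasma and cerebrum were sampled at 1, 3, 6 and 24 h. Concentrations were measured by LC/ESI-MS/MS using an internal standard. Detection limits were 1 ng/mL in plasma and 1.5 ng/g in brain. Tmax, Cmax, terminal half-life (lambda z) and predicted AUCinf were derived from the mean time-course levels.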

[6] = Maximum time required to achieve peak plasma concentration upon oral dose of 3 mg/kg to rats; type: ADME, organism-based; set-up: dose 3 mg/kg, route oral; details: rat; summary of the method: as §1
[7] = Concentration of compound in brain of rat after 6 hr of oral dose 10 mg/kg; type: ADME, organism-based; set-up: dose 10 mg/kg, route oral; summary of the method: as §2
[8] = Peak plasma concentration in rat brain upon oral dose of 10 mg/kg; type: ADME, organism-based; set-up: dose 10 mg/kg, route oral; summary of the method: as §2
[9] = Maximum time required to achieve peak plasma concentration in rat brain upon oral dose of 10 mg/kg; type: ADME, organism-based; set-up: dose 10 mg/kg, route oral; summary of the method: as §2
[10] = Peak plasma concentration in rats upon oral dose of 30 mg/kg; type: ADME, organism-based; set-up: dose 30 mg/kg, route oral; details: rat; summary of the method: as §1
[11] = Concentration of compound in brain of rat after 1 hr of oral dose 10 mg/kg; type: ADME, organism-based; set-up: dose 10 mg/kg, route oral; summary of the method: as §2
[12] = Concentration of compound in plasma of rat after 6 hr of oral dose 10 mg/kg; type: ADME, organism-based; set-up: dose 10 mg/kg, route oral; summary of the method: as §2
[13] = Maximum time required to achieve peak plasma concentration upon oral dose of 30 mg/kg to rats; type: ADME, organism-based; set-up: dose 30 mg/kg, route oral; details: rat; summary of the method: as §1
[14] = Concentration of compound in plasma of rat after 3h of oral dose 10 mg/kg; type: ADME, organism-based; set-up: dose 10 mg/kg, route oral; summary of the method: as §2
[15] = Half-life in rat upon oral dose of 3 mg/kg; type: ADME, organism-based; set-up: dose 3 mg/kg, route oral; details: in vivo; summary of the method: as §1
[16] = Half-life in rat upon oral dose of 10 mg/kg; type: ADME, organism-based; set-up: dose 10 mg/kg, route oral; details: in vivo; summary of the method: as §1
[17] = Peak plasma concentration in rats upon oral dose of 3 mg/kg; type: ADME, organism-based; set-up: dose 3 mg/kg, route oral; details: rat; summary of the method: as §1
[18] = target: T1, Metabotropic glutamate receptor 2; test: Effective concentration for agonistic activity towards metabotropic glutamate receptor 2 of rat expressed in CHO cells; type: functional, cell-based
[19] = Concentration of compound in brain of rat after 3h of oral dose 10 mg/kg; type: ADME, organism-based; set-up: dose 10 mg/kg, route oral; summary of the method: as §2
[20] = Peak plasma concentration in rats upon oral dose of 10 mg/kg; type: ADME, organism-based; set-up: dose 10 mg/kg, route oral; details: rat; summary of the method: as §1
[21] = Half-life in rat plasma upon oral dose of 10 mg/kg; type: ADME, organism-based; set-up: dose 10 mg/kg, route oral; summary of the method: as §2
[22] = Peak plasma concentration in rat plasma upon oral dose of 10 mg/kg; type: ADME, organism-based; set-up: dose 10 mg/kg, route oral; summary of the method: as §2
[23] = Maximum time required to achieve peak plasma concentration in rat plasma upon oral dose of 10 mg/kg; type: ADME, organism-based; set-up: dose 10 mg/kg, route oral; summary of the method: as §2
[24] = target: T3, Metabotropic glutamate receptor 6 (Rattus norvegicus, UniProt P35349); test: Concentration required to inhibit metabotropic glutamate receptor 6 activity of rat expressed in CHO cells; type: cell-based
T3 sequence (P35349 whole entry): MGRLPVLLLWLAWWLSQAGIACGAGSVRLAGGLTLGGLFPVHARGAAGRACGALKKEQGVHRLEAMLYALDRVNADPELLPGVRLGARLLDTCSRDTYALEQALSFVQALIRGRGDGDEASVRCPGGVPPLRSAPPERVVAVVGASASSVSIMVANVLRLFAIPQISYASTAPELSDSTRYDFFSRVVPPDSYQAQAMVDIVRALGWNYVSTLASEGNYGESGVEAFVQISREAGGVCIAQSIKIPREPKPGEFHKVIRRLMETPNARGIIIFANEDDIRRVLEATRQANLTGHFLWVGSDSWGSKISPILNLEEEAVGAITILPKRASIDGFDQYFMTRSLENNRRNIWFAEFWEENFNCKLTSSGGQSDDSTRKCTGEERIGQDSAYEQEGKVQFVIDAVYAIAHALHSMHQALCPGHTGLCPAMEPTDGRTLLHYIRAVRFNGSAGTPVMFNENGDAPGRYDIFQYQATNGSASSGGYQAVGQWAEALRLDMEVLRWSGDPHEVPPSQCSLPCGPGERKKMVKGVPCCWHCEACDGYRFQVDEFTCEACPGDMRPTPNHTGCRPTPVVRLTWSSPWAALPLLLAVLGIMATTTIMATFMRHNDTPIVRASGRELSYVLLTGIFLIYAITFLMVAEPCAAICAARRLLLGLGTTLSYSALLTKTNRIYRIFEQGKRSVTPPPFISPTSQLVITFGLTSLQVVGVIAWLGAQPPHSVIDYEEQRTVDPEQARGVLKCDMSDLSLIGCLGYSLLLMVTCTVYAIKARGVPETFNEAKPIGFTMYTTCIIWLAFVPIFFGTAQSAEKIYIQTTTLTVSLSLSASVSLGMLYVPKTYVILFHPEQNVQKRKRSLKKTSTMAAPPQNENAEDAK

[25] = Half-life in rat brain upon oral dose of 10 mg/kg; type: ADME, organism-based; set-up: dose 10 mg/kg, route oral; summary of the method: as §2
[26] = target: T4, Metabotropic glutamate receptor 5 (Rattus norvegicus, UniProt P31424); test: Concentration required to inhibit metabotropic glutamate receptor 5 activity of rat expressed in CHO cells; type: cell-based
T4 sequence (P31424 whole entry): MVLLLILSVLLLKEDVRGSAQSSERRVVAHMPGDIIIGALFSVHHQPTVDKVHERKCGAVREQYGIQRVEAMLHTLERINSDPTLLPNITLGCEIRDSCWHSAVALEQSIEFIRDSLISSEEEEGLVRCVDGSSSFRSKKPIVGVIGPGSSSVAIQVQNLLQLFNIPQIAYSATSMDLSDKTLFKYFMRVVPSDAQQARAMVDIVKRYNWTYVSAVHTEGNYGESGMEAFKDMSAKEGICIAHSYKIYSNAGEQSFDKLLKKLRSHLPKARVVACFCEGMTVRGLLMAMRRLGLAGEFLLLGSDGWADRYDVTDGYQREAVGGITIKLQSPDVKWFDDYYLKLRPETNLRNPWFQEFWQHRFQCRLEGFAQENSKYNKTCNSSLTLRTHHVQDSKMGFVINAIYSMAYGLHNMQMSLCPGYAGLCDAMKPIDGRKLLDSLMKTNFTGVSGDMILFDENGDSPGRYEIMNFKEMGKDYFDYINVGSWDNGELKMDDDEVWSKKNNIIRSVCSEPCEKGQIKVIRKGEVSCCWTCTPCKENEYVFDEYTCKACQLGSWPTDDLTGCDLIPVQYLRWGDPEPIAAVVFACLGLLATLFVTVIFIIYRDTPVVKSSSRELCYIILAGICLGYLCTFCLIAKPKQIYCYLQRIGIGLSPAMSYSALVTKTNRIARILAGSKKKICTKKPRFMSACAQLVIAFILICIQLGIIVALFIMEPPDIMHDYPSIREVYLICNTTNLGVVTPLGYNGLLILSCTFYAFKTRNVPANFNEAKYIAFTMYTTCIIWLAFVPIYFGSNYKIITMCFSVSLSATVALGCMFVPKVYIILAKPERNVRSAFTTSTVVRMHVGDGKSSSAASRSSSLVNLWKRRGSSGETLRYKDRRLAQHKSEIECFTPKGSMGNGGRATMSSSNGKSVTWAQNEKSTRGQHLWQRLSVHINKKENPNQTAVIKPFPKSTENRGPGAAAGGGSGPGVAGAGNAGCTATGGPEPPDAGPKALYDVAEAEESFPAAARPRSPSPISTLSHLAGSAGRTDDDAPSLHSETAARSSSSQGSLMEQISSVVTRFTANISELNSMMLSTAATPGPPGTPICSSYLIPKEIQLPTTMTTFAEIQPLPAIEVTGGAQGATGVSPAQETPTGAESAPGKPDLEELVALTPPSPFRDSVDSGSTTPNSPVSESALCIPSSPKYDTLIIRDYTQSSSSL

[27] = target: T2, Metabotropic glutamate receptor 3; test: Concentration required to inhibit metabotropic glutamate receptor 3 activity of rat expressed in CHO cells; type: cell-based
[28] = target: T2, Metabotropic glutamate receptor 3; test: Effective concentration for agonistic activity towards metabotropic glutamate receptor 3 of rat expressed in CHO cells; type: functional, cell-based
[29] = Concentration of compound in brain of rat after 24 hr of oral dose 10 mg/kg; type: ADME, organism-based; set-up: dose 10 mg/kg, route oral; summary of the method: as §2
[30] = target: Metabotropic glutamate receptor 4 (Rattus norvegicus, UniProt P31423); test: Concentration required to inhibit metabotropic glutamate receptor 4 activity of rat expressed in CHO cells; type: cell-based
[31] = target: T5, Metabotropic glutamate receptor 1 (Rattus norvegicus, UniProt P23385); test: Effective concentration for agonistic activity towards metabotropic glutamate receptor 1 of rat expressed in CHO cells; type: functional, cell-based
T5 sequence (P23385 whole entry): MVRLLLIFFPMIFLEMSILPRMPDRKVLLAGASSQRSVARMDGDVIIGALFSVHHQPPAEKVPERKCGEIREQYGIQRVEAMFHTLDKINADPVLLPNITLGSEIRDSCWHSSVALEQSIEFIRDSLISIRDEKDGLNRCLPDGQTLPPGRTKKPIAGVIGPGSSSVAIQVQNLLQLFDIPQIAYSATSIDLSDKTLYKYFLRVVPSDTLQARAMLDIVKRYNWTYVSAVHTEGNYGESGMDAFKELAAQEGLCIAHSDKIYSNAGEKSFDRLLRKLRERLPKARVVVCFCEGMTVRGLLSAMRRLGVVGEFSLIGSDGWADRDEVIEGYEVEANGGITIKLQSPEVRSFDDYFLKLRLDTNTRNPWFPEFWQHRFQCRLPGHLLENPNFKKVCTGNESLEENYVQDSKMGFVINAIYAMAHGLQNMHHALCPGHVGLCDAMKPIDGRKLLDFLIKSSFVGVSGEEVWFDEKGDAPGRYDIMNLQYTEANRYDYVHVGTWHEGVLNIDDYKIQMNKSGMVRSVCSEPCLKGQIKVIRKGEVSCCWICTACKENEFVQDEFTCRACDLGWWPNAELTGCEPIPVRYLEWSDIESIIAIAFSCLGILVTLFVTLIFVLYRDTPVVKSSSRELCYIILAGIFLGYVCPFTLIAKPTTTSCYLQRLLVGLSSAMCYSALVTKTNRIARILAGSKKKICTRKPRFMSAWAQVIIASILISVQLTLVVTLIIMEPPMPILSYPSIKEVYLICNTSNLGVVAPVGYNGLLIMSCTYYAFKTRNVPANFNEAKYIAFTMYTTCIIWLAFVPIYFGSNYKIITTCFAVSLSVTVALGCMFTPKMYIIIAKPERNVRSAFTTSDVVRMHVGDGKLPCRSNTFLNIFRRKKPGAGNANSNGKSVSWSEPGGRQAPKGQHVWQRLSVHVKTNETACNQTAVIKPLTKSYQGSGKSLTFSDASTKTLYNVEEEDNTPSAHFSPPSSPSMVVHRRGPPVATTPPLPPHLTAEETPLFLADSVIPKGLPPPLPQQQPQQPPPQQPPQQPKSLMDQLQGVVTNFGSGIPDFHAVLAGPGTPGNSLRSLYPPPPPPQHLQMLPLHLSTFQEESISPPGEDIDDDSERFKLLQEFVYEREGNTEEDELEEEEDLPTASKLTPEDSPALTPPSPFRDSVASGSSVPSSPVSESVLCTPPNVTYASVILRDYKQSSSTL

[32] = target: T3, Metabotropic glutamate receptor 6; test: Effective concentration for agonistic activity towards metabotropic glutamate receptor 6 of rat expressed in CHO cells; type: functional, cell-based
[33] = target: T4, Metabotropic glutamate receptor 5; test: Effective concentration for agonistic activity towards metabotropic glutamate receptor 5 of rat expressed in CHO cells; type: functional, cell-based
[34] = target: Metabotropic glutamate receptor 7 (Rattus norvegicus, UniProt P35400); test: Binding affinity towards metabotropic glutamate receptor 7 of rat expressed in CHO cells was determined by using [3H]LY341495
[35] = Concentration of compound in plasma of rat after 24 hr of oral dose 10 mg/kg; type: ADME, organism-based; set-up: dose 10 mg/kg, route oral; summary of the method: as §2
[36] = target: T5, Metabotropic glutamate receptor 1; test: Concentration required to inhibit metabotropic glutamate receptor 1 activity of rat expressed in CHO cells; type: cell-based
[37] = target: T1, Metabotropic glutamate receptor 2; test: Concentration required to inhibit metabotropic glutamate receptor 2 activity of rat expressed in CHO cells; type: cell-based

Ki [1]: 4.3 nM
SMILES: N[C@]1(C(=O)O)[C@H]2[C@@H](C[C@H]1OCc1c(Cl)cccc1Cl)[C@]2(F)C(=O)O

Ki [1]: 5.72 nM
SMILES: N[C@]1(C(=O)O)[C@H]2[C@@H](C[C@H]1OCc1cccc(C(F)(F)F)c1)[C@]2(F)C(=O)O

Ki [2]: 4.77 nM | half-life [3]: 3.28 h | Tmax [4]: 2.3 h | concentration at 1 h [5]: 176 ng/mL | Tmax [6]: 1.3 h | Ki [1]: 3.17 nM | concentration at 6 h [7]: 3.39 ng/mL | Cmax [8]: 3.66 ng/mL | Tmax [9]: 3 h | Cmax [10]: 651 ng/mL | concentration at 1 h [11]: 2.51 ng/mL | concentration at 6 h [12]: 98.2 ng/mL | Tmax [13]: 2.7 h | concentration at 3 h [14]: 225 ng/mL | half-life [15]: 1.67 h | half-life [16]: 3.75 h | Cmax [17]: 76.6 ng/mL | EC50 [18]: > 100000 nM | concentration at 3 h [19]: 3.66 ng/mL | Cmax [20]: 272 ng/mL | half-life [21]: 2.5 h | Cmax [22]: 225 ng/mL | Tmax [23]: 3 h
SMILES: N[C@]1(C(=O)O)[C@H]2[C@@H](C[C@H]1OCc1ccc(Cl)cc1)[C@]2(F)C(=O)O

IC50 [24]: 2060 nM | Ki [2]: 4.46 nM | half-life [3]: 2.77 h | Tmax [4]: 2.7 h | concentration at 1 h [5]: 364 ng/mL | half-life [25]: 10.9 h | Tmax [6]: 2 h | Ki [1]: 2.38 nM | concentration at 6 h [7]: 13.2 ng/mL | IC50 [26]: 117000 nM | IC50 [27]: 24 nM | EC50 [28]: > 100000 nM | Cmax [8]: 13.2 ng/mL | Tmax [9]: 6 h | Cmax [10]: 2960 ng/mL | concentration at 24 h [29]: 4.22 ng/mL | concentration at 1 h [11]: 3.88 ng/mL | concentration at 6 h [12]: 492 ng/mL | Tmax [13]: 3.3 h | IC50 [30]: 1740 nM | EC50 [31]: > 100000 nM | concentration at 3 h [14]: 429 ng/mL | half-life [15]: 2.15 h | half-life [16]: 2.76 h | Cmax [17]: 214 ng/mL | EC50 [32]: > 100000 nM | EC50 [33]: > 100000 nM | EC50 [18]: > 100000 nM | Ki [34]: 664 nM | concentration at 3 h [19]: 8.02 ng/mL | Cmax [20]: 932 ng/mL | half-life [21]: 2.3 h | concentration at 24 h [35]: 2.1 ng/mL | Cmax [22]: 492 ng/mL | Tmax [23]: 6 h | IC50 [36]: 93300 nM
SMILES: N[C@]1(C(=O)O)[C@H]2[C@@H](C[C@H]1OCc1ccc(Cl)c(Cl)c1)[C@]2(F)C(=O)O

Ki [1]: 3.75 nM
SMILES: N[C@]1(C(=O)O)[C@H]2[C@@H](C[C@H]1OC(c1ccc(Cl)cc1)c1ccc(Cl)cc1)[C@]2(F)C(=O)O

Ki [2]: 67.1 nM | Ki [1]: 32.9 nM | EC50 [18]: > 100000 nM
SMILES: N[C@@]1(C(=O)O)[C@H](O)C[C@@H]2[C@H]1[C@@]2(F)C(=O)O

Ki [1]: 1.61 nM
SMILES: CC[C@@H](O[C@@H]1C[C@@H]2[C@H]([C@]1(N)C(=O)O)[C@@]2(F)C(=O)O)c1ccc(Cl)c(Cl)c1

Ki [1]: 4.53 nM
SMILES: Cc1cccc(CO[C@@H]2C[C@@H]3[C@H]([C@]2(N)C(=O)O)[C@@]3(F)C(=O)O)c1

Ki [1]: 17.1 nM
SMILES: N[C@@]1(C(=O)O)[C@@H](OCc2ccc(Cl)c(Cl)c2)C[C@@H]2[C@H]1[C@@]2(F)C(=O)O

Ki [1]: 4.35 nM
SMILES: N[C@]1(C(=O)O)[C@H]2[C@@H](C[C@H]1OCc1cccc(Cl)c1Cl)[C@]2(F)C(=O)O

Ki [1]: 4.71 nM
SMILES: N[C@]1(C(=O)O)[C@H]2[C@@H](C[C@H]1OCc1cccc(Br)c1)[C@]2(F)C(=O)O

Ki [1]: 5.81 nM
SMILES: C[C@H](O[C@@H]1C[C@@H]2[C@H]([C@]1(N)C(=O)O)[C@@]2(F)C(=O)O)c1ccc(Cl)c(Cl)c1

Ki [2]: 3 nM | half-life [3]: 3.62 h | Tmax [4]: 1.7 h | concentration at 1 h [5]: 213 ng/mL | half-life [25]: 19.5 h | Tmax [6]: 1.3 h | Ki [1]: 2.27 nM | concentration at 6 h [7]: 2.4 ng/mL | Cmax [8]: 3.11 ng/mL | Tmax [9]: 3 h | Cmax [10]: 635 ng/mL | concentration at 24 h [29]: 1.39 ng/mL | concentration at 1 h [11]: 3.06 ng/mL | concentration at 6 h [12]: 41.1 ng/mL | Tmax [13]: 1.2 h | concentration at 3 h [14]: 179 ng/mL | half-life [15]: 3.47 h | half-life [16]: 1.78 h | Cmax [17]: 82.3 ng/mL | EC50 [18]: > 100000 nM | concentration at 3 h [19]: 3.11 ng/mL | Cmax [20]: 297 ng/mL | half-life [21]: 2.8 h | concentration at 24 h [35]: 0.8 ng/mL | IC50 [37]: 40.8 nM | Cmax [22]: 213 ng/mL | Tmax [23]: 1 h
SMILES: N[C@]1(C(=O)O)[C@H]2[C@@H](C[C@H]1OCc1ccc(F)c(F)c1)[C@]2(F)C(=O)O

Ki [1]: 5.92 nM
SMILES: COc1cccc(CO[C@@H]2C[C@@H]3[C@H]([C@]2(N)C(=O)O)[C@@]3(F)C(=O)O)c1

Ki [1]: 1.06 nM
SMILES: N[C@]1(C(=O)O)[C@H]2[C@@H](C[C@H]1OCc1cccc(C(=O)O)c1)[C@]2(F)C(=O)O
